Article PMC3364105 (Nature Biotechnology, 2011)
Blank lines part the entries; values can stand above or below the compound they belong to.

Tests used:
Type in all cases: in vivo
sciatic nerve = test: Cy5-NP41 nerve labeling and localization in thy1-YFP transgenic mice; settings: for nerve-to-muscle contrast / nerve labeling: injected into thy1-YFP transgenic mice
peripheral nerves = settings: FAM-labeled peptide, intravenous, living mice; for background binding to surrounding nonneural tissue: 2–4 h after injection
Method in brief: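 Peptides were made as fluorescein-5(6)-carbonyl (FAM) conjugates on a C-terminal lysinamide. The control was a same-format peptide with the shared amino acids in random order. Each was given intravenously to living mice, and FAM fluorescence contrast between peripheral nerve and muscle was evaluated 2–4 h post-injection.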

[1] = Biodistribution and urine metabolites after systemic administration; settings: mice
Method in brief: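 Mice received 150 nmoles FAM- or Cy5-labeled test peptide intravenously. Organs were harvested and fluorescence uptake was evaluated. Urine was analysed by MALDI mass spectrometry to identify the major fluorescently labeled species. The control was an all-D-amino-acid FAM-labeled peptide.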

[2] = Behavior, activity, weight and morbidity after injection; settings: mice, injections of 75–300 nmoles

Compound: CCN1/C(=C/C=C/C=C/C2=[N+](CCCCCC(=O)O)c3ccc(S(=O)(=O)O)cc3C2(C)C)C(C)(C)c2cc(S(=O)(=O)[O-])ccc21 [unconjugated Cy5, reference compound]
- nerve-to-muscle contrast / nerve labeling (sciatic nerve): No nerve-to-muscle contrast was detected

Compound: AHHNSWKAKHHS [NP38]
- background binding to surrounding nonneural tissue (peripheral nerves): high-background binding to the surrounding nonneural tissue

Compound: NTQTLAKAPEHT [NP41]
- nerve-to-muscle contrast (peripheral nerves; evaluated 2–4 h after injection): best nerve to nonnerve contrast

Compound: TYTDWLNFWAWP [NP39]
- background binding to surrounding nonneural tissue (peripheral nerves): high-background binding to the surrounding nonneural tissue

- state of peptide recovered in urine ([1]; urine, liquid chromatography–electrospray mass spectrometry / MALDI-MS): efficiently metabolized
- major fluorescently labeled species in urine ([1]; urine, matrix-assisted laser desorption/ionization mass spectrometry): cysteinamide-Cy5
- change in behavior or activity [2]: no change in behavior or activity
Compound: acetyl-SHSNTQTLAKAPEHTGC-(Cy5)-amide [Cy5-NP41]
- biodistribution of fluorescence ([1]; intravenous, 150 nmoles, harvested organs): majority of the fluorescence accumulated in the kidney and was excreted into the urine
- localization within nerve (sciatic nerve; 3–5 µm cryosections of nerves from thy1-YFP animals): localized to the epineurium of the nerves with some labeling of the perineurium and endoneurium, but did not colocalize with either myelin or axons
- nerve-to-muscle contrast / nerve labeling (sciatic nerve): precisely labeled nerves that expressed YFP
